≈ marks a conversion by molar mass, not a printed value.
How the values were obtained:
UO-31 = assay: Growth inhibition of human UO31 cells; type: functional
In short: (§1)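 Values come from the NCI in vitro disease-oriented human tumor cell screen. GI50 is the concentration giving 50% growth inhibition of tumor cells; pGI50 is its −log molar form.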

[1] = Growth inhibition of human Hs 578T cells; type: functional
LOX IMVI = assay: Growth inhibition of human LOXIMVI cells; type: functional
SK-OV-3 = assay: Growth inhibition of human SKOV3 cells; type: functional; in short: as §1
[2] = Cytotoxicity against human RXF 486L cells after 4 days by modified propidium iodide staining-based fluorescence assay; type: functional, cell-based; settings: 96 h
In short: (§2)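 Cells cultured in RPMI 1640 with 10% fetal calf serum and 0.1 mg/mL gentamicin at 37 °C, 5% CO2. Cells from exponential cultures were trypsinized and plated at 4.000-20.000 cells/well by line. After 24 h recovery, compounds were added at five log-spaced concentrations (highest 100 μg/mL) for 4 days. Proliferation was read as DNA content with aqueous propidium iodide (7 μg/ml), fluorescence ex 530/em 620 nm. Points were run in triplicate.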

DU-145 = assay: Cytotoxicity against human DU145 cells after 4 days by modified propidium iodide staining-based fluorescence assay; type: functional, cell-based; settings: DU-145, 96 h; in short: as §2
SN12C = assay: Growth inhibition of human SN12C cells; type: functional; in short: as §1
TK-10 = assay: Growth inhibition of human TK10 cells; type: functional; in short: as §1
COLO 205 = assay: Growth inhibition of human COLO205 cells; type: functional
[3] = Cytotoxicity against human 1752L cells after 4 days by modified propidium iodide staining-based fluorescence assay; type: functional, cell-based; settings: 96 h; in short: as §2
SF-295 = assay: Growth inhibition of human SF295 cells; type: functional; in short: as §1
[4] = Cytotoxicity against human 1657L cells after 4 days by modified propidium iodide staining-based fluorescence assay; type: functional, cell-based; settings: 96 h; in short: as §2
[5] = Cytotoxicity against human UXF 1138L cells after 4 days by modified propidium iodide staining-based fluorescence assay; type: functional, cell-based; settings: 96 h; in short: as §2
NCI-H522 = assay: Growth inhibition of human NCI-H522 cells; type: functional; in short: as §1
[6] = Growth inhibition of human […] cells; type: functional; in short: as §1
SF-268 [7] = assay: Cytotoxicity against human SF268 cells after 4 days by modified propidium iodide staining-based fluorescence assay; type: functional, cell-based; settings: SF-268, 96 h; in short: as §2
IGROV-1 = assay: Growth inhibition of human IGROV1 cells; type: functional
T-24 = assay: Cytotoxicity against human T24 cells after 4 days by modified propidium iodide staining-based fluorescence assay; type: functional, cell-based; settings: T-24, 96 h; in short: as §2
NCI-H460 = assay: Growth inhibition of human NCI-H460 cells; type: functional; in short: as §1
HCT-116 [8] = assay: Growth inhibition of human HCT116 cells; type: functional
HL-60(TB) = assay: Growth inhibition of human HL-60(TB) cells; type: functional
In short: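 Values come from the NCI in vitro disease-oriented human tumour cell line screen, not from this lab's propidium iodide assay. GI50 is the concentration giving 50% inhibition of net cell growth, also reported as pGI50, the −log of that molar concentration.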

CCRF-CEM = assay: Growth inhibition of human CCRF-CEM cells; type: functional
SNB-19 = assay: Growth inhibition of human SNB19 cells; type: functional; in short: as §1
[9] = Cytotoxicity against human 899L cells after 4 days by modified propidium iodide staining-based fluorescence assay; type: functional, cell-based; settings: 96 h; in short: as §2
OVCAR-5 = assay: Growth inhibition of human OVCAR5 cells; type: functional; in short: as §1
[10] = Cytotoxicity against human MEXF 462NL cells after 4 days by modified propidium iodide staining-based fluorescence assay; type: functional, cell-based; settings: 96 h; in short: as §2
RXF 393 = assay: Growth inhibition of human RXF393 cells; type: functional; in short: as §1
EKVX = assay: Growth inhibition of human EKVX cells; type: functional
HCT-116 [11] = assay: Cytotoxicity against human HCT116 cells after 4 days by modified propidium iodide staining-based fluorescence assay; type: functional, cell-based; settings: HCT-116, 96 h; in short: as §2
SF-539 = assay: Growth inhibition of human SF539 cells; type: functional; in short: as §1
MDA-MB-231 = assay: Growth inhibition of human MDA-MB-231 cells; type: functional; in short: as §1
[12] = Cytotoxicity against human MEXF 276L cells after 4 days by modified propidium iodide staining-based fluorescence assay; type: functional, cell-based; settings: MEXF276L, 96 h; in short: as §2
[13] = Cytotoxicity against human GXF251L cells after 4 days by modified propidium iodide staining-based fluorescence assay; type: functional, cell-based; settings: GXF 251L, 96 h; in short: as §2
NCI-H23 = assay: Growth inhibition of human NCI-H23 cells; type: functional; in short: as §1
HT-29 = assay: Cytotoxicity against human HT-29 cells after 4 days by modified propidium iodide staining-based fluorescence assay; type: functional, cell-based; settings: HT-29, 96 h; in short: as §2
MCF7 = assay: Cytotoxicity against human MCF7 cells after 4 days by modified propidium iodide staining-based fluorescence assay; type: functional, cell-based; settings: MCF7, 96 h; in short: as §2
M14 = assay: Growth inhibition of human M14 cells; type: functional
LNCaP = assay: Cytotoxicity against human LNCAP cells after 4 days by modified propidium iodide staining-based fluorescence assay; type: functional, cell-based; settings: 96 h; in short: as §2
SF-268 [14] = assay: Growth inhibition of human SF268 cells; type: functional; in short: as §1
SK-MEL-5 = assay: Growth inhibition of human SK-MEL-5 cells; type: functional; in short: as §1
OVCAR-8 = assay: Growth inhibition of human OVCAR8 cells; type: functional; in short: as §1
HOP-92 = assay: Growth inhibition of human HOP92 cells; type: functional

Question: What does the source list for `COc1ccc2c(c1)c(-c1ccc(-c3cn(C)c4ccc(OC)cc34)o1)cn2C`?
Answer: GI50 (UO-31): 3.6 µM; GI50 [1]: 5.11 µM; GI50 (LOX IMVI): 10.4 µM; GI50 (SK-OV-3): > 100 µM; IC50 [2]: > 100 µg/mL; IC50 (DU-145): > 100 µg/mL; GI50 (SN12C): 21.6 µM; GI50 (TK-10): 11 µM; GI50 (COLO 205): 5.13 µM; IC50 [3]: 77.4 µg/mL (≈ 200 µM); GI50 (SF-295): 13.4 µM; IC50 [4]: > 100 µg/mL; IC50 [5]: 13.7 µg/mL (≈ 35.5 µM); GI50 (NCI-H522): 3.42 µM; GI50 [6]: 2.25 µM; IC50 (SF-268 [7]): 35.1 µg/mL (≈ 90.8 µM); GI50 (IGROV-1): 29.6 µM; IC50 (T-24): > 100 µg/mL; GI50 (NCI-H460): 9.89 µM; GI50 (HCT-116 [8]): 8.8 µM; GI50 (HL-60(TB)): 1.98 µM; GI50 (CCRF-CEM): 6.46 µM; GI50 (SNB-19): 29.8 µM; IC50 [9]: > 100 µg/mL; GI50 (OVCAR-5): 2.79 µM; IC50 [10]: 12.5 µg/mL (≈ 32.3 µM); GI50 (RXF 393): 10.4 µM; GI50 (EKVX): 5.48 µM; IC50 (HCT-116 [11]): 50.4 µg/mL (≈ 130 µM); GI50 (SF-539): 2.47 µM; GI50 (MDA-MB-231): 4.2 µM; IC50 [12]: 3.8 µg/mL (≈ 9.83 µM); IC50 [13]: 3.8 µg/mL (≈ 9.83 µM); GI50 (NCI-H23): 17.3 µM; IC50 (HT-29): > 100 µg/mL; IC50 (MCF7): 6.2 µg/mL (≈ 16 µM); GI50 (M14): 32.9 µM; IC50 (LNCaP): 28.2 µg/mL (≈ 73 µM); GI50 (SF-268 [14]): 9.25 µM; GI50 (SK-MEL-5): 10.4 µM; GI50 (OVCAR-8): 8.02 µM; GI50 (HOP-92): 1.03 µM

Source: ChEMBL document CHEMBL1165947, “Synthesis and antitumor activity of 2,5-bis(3'-indolyl)-furans and 3,5-bis(3'-indolyl)-isoxazoles, nortopsentin analogues” (Bioorg Med Chem, 2010)
